Experimental data: article PMC2581794 (Bioorganic & medicinal chemistry, 2008)

What was measured:
Lck = Lck (Homo sapiens, UniProt P06239); test: Photoaffinity-labeling; assay type: biochemical; conditions: for photolabeling of Lck in the presence of an ATP-competitive inhibitor of Lck: Figure S2, competition with ATP-competitive Lck inhibitor; for photolabeling efficiency of Lck (in words): compared with compound 1
Summary of the method: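 Commercial Lck photolabelled with biotin-tagged benzophenone ligands at 0, 3, 9, 18, 36, 90 and 180 µM. Western blot on PVDF: after blocking, streptavidin-HRP (1:10,000 in 3% non-fat milk/TBS-T) and ECL-Plus chemiluminescence. Bands quantified with background subtracted as 0%; 100% = maximal band of reference photoligand at 180 µM. EC50 from sigmoidal fit of triplicates (n = 3), with 95% CI.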

[1] = Decomposition of free photoligands under UV light; assay type: physicochemical; conditions: UV-A lamp λmax 350 nm, up to 30 min, HPLC
Summary of the method: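 Each probe at 30 µM in buffer was held on ice about 5 cm below six 15 W blacklight lamps (λmax 350 nm). Aliquots taken at 0, 10 and 30 min were analysed by RP-HPLC with UV detection at 280 nm. Intact probe concentration was estimated from chromatogram peak areas.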

Lck, sequence (P06239 whole entry): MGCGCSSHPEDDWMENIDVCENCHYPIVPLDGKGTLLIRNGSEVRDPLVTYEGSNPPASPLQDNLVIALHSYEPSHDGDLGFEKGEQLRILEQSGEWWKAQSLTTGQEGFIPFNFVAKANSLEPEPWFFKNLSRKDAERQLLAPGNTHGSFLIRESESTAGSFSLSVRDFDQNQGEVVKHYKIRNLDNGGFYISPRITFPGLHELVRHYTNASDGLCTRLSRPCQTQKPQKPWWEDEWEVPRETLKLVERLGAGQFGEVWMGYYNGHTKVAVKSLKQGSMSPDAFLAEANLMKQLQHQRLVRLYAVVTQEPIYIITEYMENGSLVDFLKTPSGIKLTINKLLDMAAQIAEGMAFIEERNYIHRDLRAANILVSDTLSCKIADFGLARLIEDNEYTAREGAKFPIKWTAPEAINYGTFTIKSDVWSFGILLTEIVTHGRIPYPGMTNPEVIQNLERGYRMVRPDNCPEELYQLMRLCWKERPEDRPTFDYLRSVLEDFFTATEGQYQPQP

Row | SMILES | photolabeling of Lck in the presence of an ATP-competitive inhibitor of Lck (Lck) | photolabeling efficiency of Lck (in words) (Lck) | decomposition of free ligand under UV (in words) [1]
1 | Nc1ncnc2c1ncn2CC(=O)N(CCNC(=O)CCCNC(=O)[C@H](Cc1ccc(C(=O)c2ccccc2)cc1)NC(=O)CCCNC(=O)CCCC[C@@H]1SC[C@@H]2NC(=O)N[C@@H]21)CC(=O)NCC(=O)O [Compound 6] | completely blocked | – | –
2 | Nc1ncnc2c1ncn2CC(=O)N(CCNC(=O)[C@@H](CO)NC(=O)[C@H](Cc1ccc(C(=O)c2ccccc2)cc1)NC(=O)CCCNC(=O)CCCC[C@@H]1SC[C@@H]2NC(=O)N[C@@H]21)CC(=O)NCC(=O)O [Compound 2] | completely blocked | comparable to that of 1 | –
3 | Nc1ncnc2c1ncn2CC(=O)N(CCNC(=O)[C@H]1CCCN1C(=O)[C@H](Cc1ccc(C(=O)c2ccccc2)cc1)NC(=O)CCCNC(=O)CCCC[C@@H]1SC[C@@H]2NC(=O)N[C@@H]21)CC(=O)NCC(=O)O [Compound 4] | – | – | almost identical to that of 1

More lines, main results first:

Row | photolabeling of Lck in the presence of an ATP-competitive inhibitor of Lck (Lck) | SMILES | photolabeling efficiency of Lck (in words) (Lck) | decomposition of free ligand under UV (in words) [1]
4 | completely blocked | Nc1ncnc2c1ncn2CC(=O)N(CCNC(=O)[C@@H](CCC(=O)O)NC(=O)[C@H](Cc1ccc(C(=O)c2ccccc2)cc1)NC(=O)CCCNC(=O)CCCC[C@@H]1SC[C@@H]2NC(=O)N[C@@H]21)CC(=O)NCC(=O)O [Compound 3] | comparable to that of 1 | –
5 | completely blocked | Nc1ncnc2c1ncn2CC(=O)N(CCNC(=O)CNC(=O)[C@H](Cc1ccc(C(=O)c2ccccc2)cc1)NC(=O)CCCNC(=O)CCCC[C@@H]1SC[C@@H]2NC(=O)N[C@@H]21)CC(=O)NCC(=O)O [Compound 1] | – | –
